# Experimental data of several laboratories.
# Lines come from different studies, so protocols differ.
Compound,target or system,test,setting,measurement,result
c1ccc(Oc2ccc(Nc3c4c(nc5ccccc35)CCC4)cc2)cc1,Leishmania infantum,"parasite growth, MTT",promastigote,EC50,539 nM
C[C@@H]1O[C@@H](OC[C@H]2O[C@@H](Oc3c(-c4ccc(O)c(O)c4)oc4cc(O)cc(O)c4c3=O)[C@H](O)[C@@H](O)[C@@H]2O)[C@H](O)[C@H](O)[C@H]1O,Streptococcus mutans,"microbial killing, broth dilution",,MBC,400 µg/mL
C[C@@H]1[C@H](O)[C@@H](C)/C=C/C=C/C=C/C=C/C=C/C=C/C=C/[C@H](O[C@@H]2O[C@H](C)[C@@H](O)[C@H](N)[C@@H]2O)C[C@@H]2O[C@](O)(C[C@@H](O)C[C@@H](O)[C@H](O)CC[C@@H](O)C[C@@H](O)CC(=O)O[C@H]1C)C[C@H](O)[C@H]2C(=O)O,Leishmania infantum,"parasite growth, MTT",promastigote,IC50,1490 nM
Cc1nc(Nc2ncc(C(=O)Nc3c(C)cccc3Cl)s2)cc(N2CC[C@H](O)C2)n1,DOHH-2,"cell growth or viability, ATP luminescence","10 µM, 72 h",inhibition,86%
C[C@H](N)C(=O)Nc1ccccc1/N=c1\cc(-c2ccc3c(c2)OCCO3)oc2c(N)cccc12,HCT-116,"cell growth or viability, CCK-8",1 µM,inhibition,10.5%
Oc1cc(O)c2c(c1)O[C@H](c1cc(O)c(O)c(O)c1)[C@@H](O)C2,Streptococcus mutans,"microbial killing, broth dilution",,MBC,400 µg/mL
CC(=O)NC[C@H]1CN(c2ccc(N3CCOCC3)c(F)c2)C(=O)O1,Streptococcus pyogenes,microbial growth,clinical isolate,MIC90,2 µg/mL
C[C@H](N)C(=O)Nc1ccccc1/N=c1\cc(-c2ccc3c(c2)OCO3)oc2ccccc12,HCT-116,"cell growth or viability, CCK-8",1 µM,inhibition,11%
O=C(O[C@@H]1O[C@@H]2COC(=O)c3cc(O)c(O)c(O)c3-c3c(cc(O)c(O)c3O)C(=O)O[C@H]([C@H]1O)[C@@H]2O)c1cc(O)c(O)c(O)c1,Streptococcus mutans,"microbial growth, broth dilution",24 h,MIC,200 µg/mL
NCCC(=O)Nc1ccccc1/N=c1\cc(-c2ccc3nc(N)oc3c2)oc2cc(O)ccc12,HCT-116,"cell growth or viability, CCK-8",1 µM,inhibition,16.4%
CC[C@H]1OC(=O)[C@H](C)[C@@H](O[C@H]2C[C@@](C)(OC)[C@@H](O)[C@H](C)O2)[C@H](C)[C@@H](O[C@@H]2O[C@H](C)C[C@H](N(C)C)[C@H]2O)[C@](C)(O)C[C@@H](C)/C(=N\OCOCCOC)[C@H](C)[C@@H](O)[C@]1(C)O,Streptococcus pyogenes,microbial growth,clinical isolate,MIC90,2 µg/mL
O=c1oc2c(O)c(O)cc3c(=O)oc4c(O)c(O)cc1c4c23,Streptococcus mutans,"microbial growth, broth dilution",24 h,MIC,100 µg/mL
CCOc1ccc(Nc2c3c(nc4ccccc24)CCC3)cc1,Leishmania infantum,"parasite growth, MTT",promastigote,EC50,645 nM
NCCC(=O)Nc1cccc(/N=c2\cc(-c3ccc4c(c3)OCO4)oc3ccccc23)c1,HCT-116,"cell growth or viability, CCK-8",1 µM,inhibition,0.28%
O=C1O[C@H]2[C@@H]3OC(=O)c4cc(O)c(O)c(O)c4-c4c(O)c(O)c5oc(=O)c6c(c(O)c(O)c7oc(=O)c4c5c76)-c4c(cc(O)c(O)c4O)C(=O)OC[C@H]3OC(O)[C@@H]2OC(=O)c2cc(O)c(O)c(O)c2-c2c1cc(O)c(O)c2O (mixture of isomers),Streptococcus mutans,"microbial killing, broth dilution",,MBC,200 µg/mL
